Data: ChEMBL document CHEMBL2093137, “WHO-TDR NTD Screening”
Converted amounts (≈) assume the structure as drawn.

Assays:
[1] = WHO-TDR: Cytotoxicity; assay type: toxicity, cell-based; settings: human, MRC5 cells
Plasmodium falciparum K1 = experiment: WHO-TDR: Malaria; assay type: functional, organism-based, Homo sapiens; settings: Erythrocyte
How it was run: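 Whole-organism screen of a 10,000-compound diverse library from Life Chemicals, filtered for drug-likeness and reactive groups, against intra-erythrocytic Plasmodium falciparum K1 strain in human red blood cells. The assay followed previously published standard procedures, with a reference drug as positive control. Antiplasmodial potency is reported as IC50.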

Trypanosoma cruzi = experiment: WHO-TDR: Chagas disease; assay type: functional, organism-based, Homo sapiens; settings: MRC5
How it was run: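 A diverse library of 10,000 compounds from Life Chemicals, filtered for drug-likeness and reactive groups, was screened against intracellular amastigotes of Trypanosoma cruzi Tulahuen CL2 beta-galactosidase strain. The parasites were grown in MRC-5SV2 human lung fibroblast host cells, and a reference drug served as positive control under previously published standard procedures. Antiparasitic potency is given as IC50.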

[2] = system: Trypanosoma brucei brucei; experiment: WHO-TDR: Human African Trypanosomiasis (HAT); assay type: functional, organism-based; settings: Squib-427
How it was run: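 Whole-organism screen of a 10,000-compound diverse library from Life Chemicals, filtered for drug-likeness and reactive groups, against bloodstream forms of Trypanosoma brucei Squib 427 strain. The assay followed previously published standard procedures, with reference drugs as positive controls. Antiparasitic potency is reported as IC50.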

Leishmania infantum = experiment: WHO-TDR: Leishmaniasis; assay type: functional, organism-based, Mus musculus; settings: Macrophage
How it was run: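 Whole-organism screen of a 10,000-compound diverse library from Life Chemicals, filtered for drug-likeness and reactive groups, against intracellular amastigotes of Leishmania infantum MHOM/MA(BE)/67 in murine peritoneal macrophage host cells. The assay followed previously published standard procedures, with a reference drug as positive control. Antiparasitic potency is reported as IC50.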

Onchocerca ochengi = experiment: WHO-TDR: Onchocerciasis; assay type: functional; parameters: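 at 12.5 µM on microfilariae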
How it was run: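 Percent inhibition and IC50 describe activity against microfilariae of Onchocerca ochengi or Onchocerca lienalis, used as animal-pathogen substitutes for the human parasite. The compounds tested made up a 10,000-member diverse library from Life Chemicals.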

Brugia malayi = experiment: WHO-TDR: Lymphatic Filariasis; assay type: functional; parameters: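 tested at 10 µM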
How it was run: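 The screening set was a 10,000-compound diverse library from Life Chemicals, filtered for drug-likeness and for reactive groups. It was run against Brugia malayi microfilariae as whole organisms, using previously published standard procedures. Reference drugs acted as positive controls, and activity is reported both as percent inhibition and as IC50.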

SMILES	IC50 [1]	IC50 (Plasmodium falciparum K1)	IC50 (Trypanosoma cruzi)	IC50 [2]	IC50 (Leishmania infantum)	% Inhibition (Onchocerca ochengi)	% Inhibition (Brugia malayi)
O=C(CCc1csc(NC(=O)c2ccco2)n1)NCc1c(F)cccc1F	> 11.7 µg/mL	> 11.7 µg/mL	> 11.7 µg/mL	> 11.7 µg/mL	> 11.7 µg/mL	100%	0%
CCOC(=O)N1CCC(NC(=O)CCc2csc(NC(=O)c3ccccc3)n2)CC1	4.08 µg/mL (≈ 9.49 µM)	10.6 µg/mL (≈ 24.6 µM)	> 12.9 µg/mL	> 12.9 µg/mL	> 12.9 µg/mL	100%	0%
COc1ccc(S(=O)(=O)Nc2cc(C)nn2C2CCS(=O)(=O)C2)cc1C (stereo not given)	> 12 µg/mL	> 12 µg/mL	> 12 µg/mL	> 12 µg/mL	> 12 µg/mL	100%	0%
Cc1cc(NS(=O)(=O)c2c(C)noc2C)n(C2CCS(=O)(=O)C2)n1 (stereo not given)	> 11.2 µg/mL	> 11.2 µg/mL	> 11.2 µg/mL	> 11.2 µg/mL	> 11.2 µg/mL	100%	0%
Cc1cc(-c2nnc(SCC(=O)Nc3cccc(C(F)(F)F)c3)o2)c(C)o1	> 11.9 µg/mL	> 11.9 µg/mL	> 11.9 µg/mL	4.69 µg/mL (≈ 11.8 µM)	> 11.9 µg/mL	100%	0%
O=C(NCCNc1ccc(Nc2cccnc2)nn1)c1cccc(C(F)(F)F)c1	> 12.1 µg/mL	9.79 µg/mL (≈ 24.3 µM)	> 12.1 µg/mL	> 12.1 µg/mL	> 12.1 µg/mL	100%	0%
CCOCC(=O)Nc1ccc(-c2nnc(N(C)c3ccc(OC)cc3)s2)cc1	> 12 µg/mL	> 12 µg/mL	> 12 µg/mL	> 12 µg/mL	> 12 µg/mL	100%	0%
COc1ccc(-c2cn3c(C(=O)Nc4cc(C)on4)csc3n2)cc1	> 10.6 µg/mL	> 10.6 µg/mL	> 10.6 µg/mL	> 10.6 µg/mL	> 10.6 µg/mL	100%	0%
COc1ccc(-c2cn3c(C(=O)Nc4ccc(OC(F)(F)F)cc4)csc3n2)cc1	1.79 µg/mL (≈ 4.14 µM)	4.41 µg/mL (≈ 10.2 µM)	3.69 µg/mL (≈ 8.5 µM)	4.11 µg/mL (≈ 9.49 µM)	4.21 µg/mL (≈ 9.71 µM)	100%	0%
COc1cccc(-c2cn3c(C(=O)N4CCN(c5ccccc5OC)CC4)csc3n2)c1	2.13 µg/mL (≈ 4.76 µM)	> 13.5 µg/mL	6.97 µg/mL (≈ 15.5 µM)	> 13.5 µg/mL	6.97 µg/mL (≈ 15.5 µM)	100%	0%
COc1ccc(-c2cn3c(C(=O)Nc4ccccc4F)csc3n2)cc1	> 11 µg/mL	> 11 µg/mL	> 11 µg/mL	> 11 µg/mL	> 11 µg/mL	100%	0%
COc1ccc(-c2cn3c(C(=O)Nc4ccc(F)cc4F)csc3n2)cc1	> 11.6 µg/mL	> 11.6 µg/mL	> 11.6 µg/mL	> 11.6 µg/mL	> 11.6 µg/mL	100%	0%
COc1ccc(-c2cn3c(C(=O)Nc4cc(C)ccc4C)csc3n2)cc1	> 11.3 µg/mL	> 11.3 µg/mL	> 11.3 µg/mL	3.11 µg/mL (≈ 8.23 µM)	5.86 µg/mL (≈ 15.5 µM)	100%	0%
COc1ccccc1CC(=O)c1ccc(O)c(CN2CCCC(C)C2)c1O (stereo not given)	> 11.1 µg/mL	0.343 µg/mL (≈ 0.928 µM)	> 11.1 µg/mL	3.63 µg/mL (≈ 9.83 µM)	> 11.1 µg/mL	0%	0%
Cc1cc(=O)[nH]c(-n2nc(-c3cccs3)cc2NC(=O)C2(c3ccc(Cl)cc3)CCCC2)n1	0.682 µg/mL (≈ 1.42 µM)	4.97 µg/mL (≈ 10.4 µM)	0.466 µg/mL (≈ 0.971 µM)	0.412 µg/mL (≈ 0.858 µM)	0.517 µg/mL (≈ 1.08 µM)	75%	0%
